Test results as given in ChEMBL document CHEMBL1212857, “Syntheses and pharmacological characterization of novel thiazole derivatives as potential mGluR5 PET ligands” (Bioorg Med Chem, 2010).

What was measured:
[1] = molecular target: Metabotropic glutamate receptor 5 (Rattus norvegicus, UniProt P31424); assay: Displacement of [3H]M-MPEP from mGluR5 in Sprague-Dawley rat brain membranes (cerebellum removed) after 45 mins by liquid scintillation counting
Striatum = assay: Drug uptake in Sprague-Dawley rat striatum at 0.5 to 5 nM after 45 mins by autoradiography; assay type: ADME, tissue-based; conditions: 0.75 h, 0.005 µM
Procedure, shortened: (§1)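 Frozen rat brain slices thawed 30 min at rt, preincubated 10 min at 4 °C in HEPES–BSA buffer pH 7.4, then covered with 0.5 or 5 nM [18F] tracer for 45 min at rt in a humid chamber. Blocking was by co-incubation with excess unlabeled ABP688. Washes were 3×3 min in HEPES buffer and 2×5 s in water at 4 °C, followed by 40 min drying and 7 min phosphor-plate exposure.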

Plasma [2] = assay: Metabolic stability in rat plasma after 120 mins by UPLC analysis; assay type: ADME, cell-free; conditions: 2 h
Procedure, shortened: (§2)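 [18F] tracer in ethanol added to human or rat plasma and incubated at 37 °C for 120 min. Aliquots taken at 0, 30, 60, 90 and 120 min into ice-cold acetonitrile, centrifuged (5000g, 4 °C, 10 min), and supernatant analysed by radio-UPLC.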

Plasma [3] = assay: Metabolic stability in human plasma after 120 mins by UPLC analysis; assay type: ADME, cell-free; conditions: 2 h
Procedure, shortened: as §2

[4] = Lipophilicity, log D of the compound at pH 7.4 by shake flask method; assay type: physicochemical; conditions: buffer
Procedure, shortened: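 Shake-flask log D (n = 5): [18F] tracer (80 kBq) added to 0.5 mL 1-octanol and 0.5 mL phosphate buffer pH 7.4, each pre-saturated with the other. Mixed 15 min, centrifuged at 5000g for 5 min, and radioactivity in each phase gamma-counted.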

[5] = Metabolic stability in rat liver microsomes assessed as compound remaining after 60 mins by UPLC analysis; assay type: ADME, Microsome; conditions: read-out: Stability
Procedure, shortened: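 Pooled rat liver microsomes (0.52 mg/mL protein). Tracer (20–50 nM) preincubated 5 min with 10 mM NADPH in 0.1 M phosphate pH 7.4 at 37 °C before microsomes were added; testosterone served as positive control and boiled microsomes as negative control. Reactions quenched with ice-cold acetonitrile at 0, 15, 30 and 60 min, centrifuged, and supernatant run by UPLC.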

Brain = assay: Drug uptake in Sprague-Dawley rat brain slices at 0.5 to 5 nM after 45 mins by autoradiography in presence of 500 nM of ABP688; assay type: ADME, tissue-based; conditions: 0.75 h, 0.005 µM
Procedure, shortened: as §1

Hippocampus = assay: Drug uptake in Sprague-Dawley rat hippocampus at 0.5 to 5 nM after 45 mins by autoradiography; assay type: ADME, tissue-based; conditions: 0.75 h, 0.005 µM
Procedure, shortened: as §1

Cortex = assay: Drug uptake in Sprague-Dawley rat cortex at 0.5 to 5 nM after 45 mins by autoradiography; assay type: ADME, tissue-based; conditions: 0.75 h, 0.005 µM
Procedure, shortened: as §1

Sequence of Metabotropic glutamate receptor 5 (P31424 whole entry): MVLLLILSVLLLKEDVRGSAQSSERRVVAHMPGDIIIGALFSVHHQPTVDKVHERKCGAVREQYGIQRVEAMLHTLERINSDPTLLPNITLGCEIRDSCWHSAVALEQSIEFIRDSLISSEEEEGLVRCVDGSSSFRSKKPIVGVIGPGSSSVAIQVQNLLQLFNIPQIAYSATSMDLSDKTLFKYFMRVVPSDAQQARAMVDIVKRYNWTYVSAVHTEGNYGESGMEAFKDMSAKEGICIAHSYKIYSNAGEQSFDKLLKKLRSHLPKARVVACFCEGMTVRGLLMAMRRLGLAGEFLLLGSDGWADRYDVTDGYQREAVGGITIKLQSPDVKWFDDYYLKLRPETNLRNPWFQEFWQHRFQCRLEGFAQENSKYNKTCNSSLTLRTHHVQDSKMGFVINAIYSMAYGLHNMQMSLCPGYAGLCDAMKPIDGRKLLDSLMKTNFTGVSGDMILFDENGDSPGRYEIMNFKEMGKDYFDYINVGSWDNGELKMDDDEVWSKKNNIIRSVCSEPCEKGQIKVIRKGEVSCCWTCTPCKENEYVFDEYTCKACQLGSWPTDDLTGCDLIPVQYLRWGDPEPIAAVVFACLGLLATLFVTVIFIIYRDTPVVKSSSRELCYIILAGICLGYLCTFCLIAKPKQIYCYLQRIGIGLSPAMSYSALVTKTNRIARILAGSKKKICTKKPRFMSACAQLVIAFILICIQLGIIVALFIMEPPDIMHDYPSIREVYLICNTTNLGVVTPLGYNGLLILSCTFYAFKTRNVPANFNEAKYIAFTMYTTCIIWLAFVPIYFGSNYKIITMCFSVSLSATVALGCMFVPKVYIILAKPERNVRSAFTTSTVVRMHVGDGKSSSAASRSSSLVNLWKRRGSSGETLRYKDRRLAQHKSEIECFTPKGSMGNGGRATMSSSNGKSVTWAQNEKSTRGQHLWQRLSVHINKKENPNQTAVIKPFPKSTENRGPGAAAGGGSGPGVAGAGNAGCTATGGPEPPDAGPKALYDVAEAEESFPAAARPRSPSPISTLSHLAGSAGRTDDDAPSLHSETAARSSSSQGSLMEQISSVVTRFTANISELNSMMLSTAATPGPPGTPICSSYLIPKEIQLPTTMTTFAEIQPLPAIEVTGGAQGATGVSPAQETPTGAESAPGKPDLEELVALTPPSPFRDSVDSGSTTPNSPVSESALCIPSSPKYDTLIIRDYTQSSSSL

SMILES: CO/N=C1/C=C(C#Cc2csc(CF)n2)CCC1
- Ki [1]: 5.5 nM

SMILES: CO/N=C1/C=C(C#Cc2nccs2)CCC1
- Ki [1]: 20.3 nM

SMILES: FCCOCCO/N=C1/C=C(C#Cc2cscn2)CCC1
- Ki [1]: 36 nM

SMILES: Cc1nc(C#CC2=C/C(=N/OCCOCCF)CCC2)cs1
- Ki [1]: 21.9 nM

SMILES: CO/N=C1/C=C(C#Cc2csc(C[18F])n2)CCC1
- Drug uptake (Striatum): Active
- Stability (Plasma [2]): Stable
- Stability (Plasma [3]): Stable
- logD [4]: 1.6
- remaining at 1 h [5]: 93%
- Drug uptake (Brain): Not Active
- Drug uptake (Hippocampus): Active
- Drug uptake (Cortex): Active
